Experimental findings from article PMC6331009 (Chemosphere, 2017) are described below.

Assay type in all cases: biochemical
Assay [1] concerns the target T1, UGT1A9 (Homo sapiens, UniProt O60656).
T1 sequence (O60656 26-530): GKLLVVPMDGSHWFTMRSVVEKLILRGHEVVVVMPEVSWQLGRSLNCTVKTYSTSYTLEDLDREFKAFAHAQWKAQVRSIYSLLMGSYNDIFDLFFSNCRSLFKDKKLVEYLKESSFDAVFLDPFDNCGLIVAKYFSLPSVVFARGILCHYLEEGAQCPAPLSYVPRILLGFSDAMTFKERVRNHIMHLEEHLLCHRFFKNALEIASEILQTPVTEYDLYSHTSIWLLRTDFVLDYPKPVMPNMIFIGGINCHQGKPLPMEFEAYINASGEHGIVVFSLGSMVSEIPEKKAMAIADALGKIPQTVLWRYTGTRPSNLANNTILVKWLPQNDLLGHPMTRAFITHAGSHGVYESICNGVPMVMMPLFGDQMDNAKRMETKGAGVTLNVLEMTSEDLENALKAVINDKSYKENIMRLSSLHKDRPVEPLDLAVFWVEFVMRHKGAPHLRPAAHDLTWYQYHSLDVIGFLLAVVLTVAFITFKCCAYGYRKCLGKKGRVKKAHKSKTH
Nature of the assay: 4-MU glucuronidation, UPLC-UV, dose response. In short, it runs like this:
(§1)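 Recombinant human UGT isoform expressed in baculovirus-infected insect cells. Test compound at 0, 0.5, 1, 5, 10, 20, 40, 60, 80 and 100 µM, with no-compound controls. After 5 min preincubation at 37 °C, 5 mM UDPGA was added to start the reaction. Reactions were stopped at 30–120 min with acetonitrile containing 7-hydroxycoumarin internal standard. 4-MU glucuronide was measured by C18 UPLC with UV at 316 nm as the peak-area ratio to internal standard. Two independent experiments in duplicate.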

Assay [2] deals with T1, UGT1A9. The assay can be described thus: 4-MU glucuronidation, UPLC-UV, Lineweaver-Burk slope replot. In short, it runs like this: (§2)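 Recombinant human UGT isoform expressed in insect cells. 4-MU was varied, with or without test compound at levels giving 20%, 40%, 60% and 80% inhibition. After 5 min at 37 °C, 5 mM UDPGA was added; reactions ran 30–120 min. Glucuronide was quantified by UPLC-UV at 316 nm against a 7-hydroxycoumarin internal standard, with points as duplicate means. Inhibition type came from Lineweaver-Burk plots, and Ki from a replot of slopes against inhibitor concentration.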

The target of assay [3] is T2, UGT1A6 (Homo sapiens, UniProt P19224).
T2 sequence (P19224 27-532): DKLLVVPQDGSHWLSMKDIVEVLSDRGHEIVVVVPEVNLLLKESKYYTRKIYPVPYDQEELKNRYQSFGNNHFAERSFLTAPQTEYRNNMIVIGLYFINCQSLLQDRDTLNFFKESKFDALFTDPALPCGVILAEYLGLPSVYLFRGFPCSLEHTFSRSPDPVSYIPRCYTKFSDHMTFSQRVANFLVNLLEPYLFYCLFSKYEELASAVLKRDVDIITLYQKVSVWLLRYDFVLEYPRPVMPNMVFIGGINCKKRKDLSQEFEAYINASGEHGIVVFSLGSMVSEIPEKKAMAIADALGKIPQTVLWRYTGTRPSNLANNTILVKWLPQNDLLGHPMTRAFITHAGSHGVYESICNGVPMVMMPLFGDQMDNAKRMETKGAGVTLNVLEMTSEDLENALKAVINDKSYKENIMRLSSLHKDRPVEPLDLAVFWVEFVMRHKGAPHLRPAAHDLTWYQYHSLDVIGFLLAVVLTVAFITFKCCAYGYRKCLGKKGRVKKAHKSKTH
Nature of the assay: 4-MU glucuronidation, UPLC-UV, dose response. In short, it runs like this:
as §1

The target in assay [4] is T3, UGT1A7 (Homo sapiens, UniProt Q9HAW7).
T3 sequence (Q9HAW7 26-530): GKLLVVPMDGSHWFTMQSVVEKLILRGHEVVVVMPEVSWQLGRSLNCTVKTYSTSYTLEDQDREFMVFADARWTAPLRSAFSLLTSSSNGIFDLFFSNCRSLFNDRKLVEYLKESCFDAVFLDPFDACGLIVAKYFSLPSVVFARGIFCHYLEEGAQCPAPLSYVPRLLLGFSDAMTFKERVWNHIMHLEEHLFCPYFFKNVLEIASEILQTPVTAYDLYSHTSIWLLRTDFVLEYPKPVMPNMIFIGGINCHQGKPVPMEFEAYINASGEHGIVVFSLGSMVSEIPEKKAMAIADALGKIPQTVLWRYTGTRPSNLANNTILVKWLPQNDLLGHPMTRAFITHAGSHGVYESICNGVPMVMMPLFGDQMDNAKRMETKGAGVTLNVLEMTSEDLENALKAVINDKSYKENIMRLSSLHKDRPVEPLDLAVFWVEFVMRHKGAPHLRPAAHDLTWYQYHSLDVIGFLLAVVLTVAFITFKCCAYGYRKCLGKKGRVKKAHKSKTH
Nature of the assay: 4-MU glucuronidation, UPLC-UV, Lineweaver-Burk slope replot. In short, it runs like this: as §2

The target of assay [5] is T2, UGT1A6. The description is as above. In short, it runs like this:
as §2

The target in assay [6] is T3, UGT1A7. The assay can be described thus: 4-MU glucuronidation, UPLC-UV, dose response. In short, it runs like this:
as §1

For assay [7], the target named is T4, UGT2B4 (Homo sapiens, UniProt P06133).
T4 sequence (P06133 24-528): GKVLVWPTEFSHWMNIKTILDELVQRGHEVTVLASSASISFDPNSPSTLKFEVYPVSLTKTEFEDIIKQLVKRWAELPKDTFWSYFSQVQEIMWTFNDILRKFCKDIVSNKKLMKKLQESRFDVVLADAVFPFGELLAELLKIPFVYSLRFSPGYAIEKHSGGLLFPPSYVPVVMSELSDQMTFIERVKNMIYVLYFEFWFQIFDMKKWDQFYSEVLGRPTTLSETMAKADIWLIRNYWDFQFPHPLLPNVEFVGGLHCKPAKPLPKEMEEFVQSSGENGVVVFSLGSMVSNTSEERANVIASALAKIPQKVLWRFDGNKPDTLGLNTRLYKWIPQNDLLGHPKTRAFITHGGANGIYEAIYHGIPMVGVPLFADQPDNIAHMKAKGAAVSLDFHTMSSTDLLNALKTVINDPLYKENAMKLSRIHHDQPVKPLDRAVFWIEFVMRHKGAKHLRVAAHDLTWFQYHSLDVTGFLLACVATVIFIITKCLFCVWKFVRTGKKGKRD
Nature of the assay: 4-MU glucuronidation, UPLC-UV, Lineweaver-Burk slope replot. A digest of the protocol:
as §2

Assay [8] deals with T4, UGT2B4. Nature of the assay: 4-MU glucuronidation, UPLC-UV, dose response. In short, it runs like this: as §1
Setting [9] is: competitive, 4-MU 30 μM, UDPGA 5 mM, MgCl2 5 mM, Tris-HCl pH 7.4, 37 °C.
Where [10] appears, read: competitive, 4-MU varied, UDPGA 5 mM, MgCl2 5 mM, Tris-HCl pH 7.4, 37 °C.

Read-outs that look alike come from different tables or passages of the source.

Consider `CC(C)CCOC(=O)c1ccccc1C(=O)OCCC(C)C` [DiPP], for which 14.7 µM corresponded to half-maximal inhibition against UGT1A9 [1] (IC50). Moreover, affinity at UGT1A9 [2] was put at a Ki of 5.61 µM.

For `CCCCOCCOC(=O)c1ccccc1C(=O)OCCOCCCC` [BBOP], the IC50 (as a rule, the concentration at which inhibition is half-maximal) against UGT1A6 [3] was found to be 35.1 µM; against UGT1A9 [1] it was 28.3 µM; at UGT1A7 [6] it was 18.2 µM. In addition, the results for the Ki at UGT1A9 [2], at UGT1A7 [4] and on UGT1A6 [5] were 73.7 µM, 23.6 µM and 15.5 µM, respectively.

As for `CC(C)COC(=O)c1ccccc1C(=O)OCC(C)C` [DiBP], the values for the Ki at UGT2B4 [7] and at UGT1A9 [2] were 6.79 µM and 2.79 µM, respectively. In addition, the IC50 amounted to 7.03 µM at UGT1A9 [1] and 5.89 µM on UGT2B4 [8].

Regarding `CCCCCCOC(=O)c1ccccc1C(=O)OCCCCCC` [DHP], on UGT1A9 [1] (setting [9]), the half-maximal inhibitory concentration (IC50) worked out at 25.4 µM. Also, the affinity at UGT1A9 [2] (setting [10]) corresponds to a Ki of 0.58 µM.

Take `O=C(OC1CCCCC1)c1ccccc1C(=O)OC1CCCCC1` [DCHP]: the half-inhibitory concentration (IC50) at UGT1A9 [1] (setting [9]) was 1.46 µM. The affinity at UGT1A9 [2] (setting [10]), expressed as Ki, was 1.07 µM.

Turning to `CCCCOC(=O)c1ccccc1C(=O)OCCCC` [DBP], the Ki (as a rule, the equilibrium dissociation constant of an inhibitor or competing ligand from its target) on UGT2B4 [7] turned out to be 4.93 µM; on UGT1A9 [2] it was 22.8 µM. Also, the IC50 was determined as 17.6 µM at UGT1A9 [1] and 11.9 µM against UGT2B4 [8].

`C=CCOC(=O)c1ccccc1C(=O)OCC=C` [DAP] showed a Ki at UGT2B4 [7] (setting [10]) of 6.73 µM. At UGT2B4 [8] (competitive, 4-MU 1000 μM, UDPGA 5 mM, MgCl2 5 mM, Tris-HCl pH 7.4, 37 °C), this compound came in with an IC50 of 14.3 µM.

The compound `COCCOC(=O)c1ccccc1C(=O)OCCOC` [DMEP] came in with an IC50 at UGT1A9 [1] (setting [9]) of 18.2 µM. For the same compound, the Ki on UGT1A9 [2] (setting [10]) turned out to be 4.51 µM.

With `CCCCOC(=O)c1ccccc1C(=O)OCc1ccccc1` [BBZP], the inhibition constant Ki on UGT2B4 [7] was 7.23 µM; at UGT1A9 [2] it was 0.84 µM; on UGT1A7 [4] it was 12.2 µM; on UGT1A6 [5], 52.3 µM. Besides, the IC50 was determined as 53.2 µM at UGT1A6 [3], 5.54 µM against UGT1A9 [1], 13.8 µM against UGT2B4 [8] and 19.5 µM at UGT1A7 [6].

For `CCCCCOC(=O)c1ccccc1C(=O)OCCCCC` [DPP], half-maximal inhibition at UGT1A9 [1] (IC50) required 18.5 µM. The Ki on UGT1A9 [2] amounted to 1.74 µM.
